In brackets after ≈: the same amount, converted by molar mass.
Legend:
[1] = test system: Staphylococcus epidermidis; test: Antibacterial activity against Staphylococcus epidermidis ATCC 49134 after 18 hrs by serial microdilution assay; type: functional; details: ATCC 49134, 18 h
[2] = test system: Staphylococcus aureus; test: Antibacterial activity against methicillin-resistant Staphylococcus aureus 1 after 18 hrs by serial microdilution assay; type: functional; details: Staphylococcus aureus, 1, 18 h
[3] = test system: Rhizopus stolonifer; test: Antifungal activity against Rhizopus stolonifer ATCC 56227b after 18 hrs by serial microdilution assay; type: functional
Method in brief: (§1)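 Fungal strains tested by MIC determination, with miconazole run as the reference antifungal. The two Fusarium oxysporum formae speciales are isolates from plants (cabbage and tomatoes).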

[4] = test system: Streptococcus pneumoniae; test: Antibacterial activity against Streptococcus pneumoniae ATCC 49619 after 18 hrs by serial microdilution assay; type: functional; details: ATCC 49619, 18 h
[5] = test system: Aspergillus fumigatus; test: Antifungal activity against Aspergillus fumigatus ATCC 204305 after 18 hrs by serial microdilution assay; type: functional; details: ATCC 204305, 18 h; method in brief: as §1
[6] = Antifungal activity against Fusarium oxysporum f. sp. betae after 18 hrs by serial microdilution assay; type: functional; method in brief: as §1
[7] = test system: Rhizopus stolonifer; test: Reduction in ergosterol content in Rhizopus stolonifer ATCC 56227 at 256 microg/ml by HPLC analysis; type: functional, organism-based; details: TDE = time-dependent effect
Method in brief: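 Treated fungal material was derivatised and its ergosterol measured by HPLC from the area of the ergosterol peak at Rt 8.26 min. Content is expressed as mg per 1 g dry fungal mass and followed over incubation time up to 96 h.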

[8] = test system: Staphylococcus epidermidis; test: Antibacterial activity against Staphylococcus epidermidis ATCC 12228 after 18 hrs by serial microdilution assay; type: functional; details: ATCC 12228, 18 h
[9] = test system: Staphylococcus aureus; test: Antibacterial activity against Staphylococcus aureus ATCC 25923 after 18 hrs by serial microdilution assay; type: functional; details: ATCC 25923, 18 h
[10] = test system: Aspergillus brasiliensis; test: Antifungal activity against Aspergillus brasiliensis ATCC 16404 after 18 hrs by serial microdilution assay; type: functional; details: ATCC 16404, 18 h; method in brief: as §1
[11] = test system: Fusarium acuminatum; test: Antifungal activity against Fusarium acuminatum ATCC 46651 after 18 hrs by serial microdilution assay; type: functional; details: ATCC 46651, 18 h; method in brief: as §1
[12] = test system: Bacillus subtilis; test: Antibacterial activity against Bacillus subtilis […] after 18 hrs by serial microdilution assay; type: functional
[13] = test system: Staphylococcus aureus; test: Antibacterial activity against methicillin-resistant Staphylococcus aureus 2 after 18 hrs by serial microdilution assay; type: functional; details: Staphylococcus aureus, 2, 18 h
[14] = test system: Micrococcus luteus; test: Antibacterial activity against Micrococcus luteus ATCC 10240 after 18 hrs by serial microdilution assay; type: functional; details: ATCC 10240, 18 h
[15] = test system: Trichophyton mentagrophytes; test: Antifungal activity against Trichophyton mentagrophytes ATCC 9533 after 18 hrs by serial microdilution assay; type: functional; details: ATCC 9533, 18 h; method in brief: as §1
[16] = test system: Staphylococcus aureus; test: Antibacterial activity against Staphylococcus aureus ATCC 6538 after 18 hrs by serial microdilution assay; type: functional; details: ATCC 6538, 18 h
[17] = test system: Fusarium oxysporum f. sp. lycopersici; test: Antifungal activity against Fusarium oxysporum f. sp. lycopersici after 18 hrs by serial microdilution assay; type: functional; method in brief: as §1
[18] = test system: Rhizopus stolonifer; test: Reduction in ergosterol content in Rhizopus stolonifer ATCC 56227 assessed per gram of dry fungi mass at 256 microg/ml incubated for 24 hrs measured after 24 to 96 hrs by HPLC analysis; type: functional
Method in brief: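 Ergosterol was quantified by HPLC in derivatized fungal material from treated cultures, using the peak area at a retention time of 8.26 min. Results are expressed as mg ergosterol per 1 g of dry fungal mass. Content was followed over incubation time, up to 96 h.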

Row | Structure (SMILES) | MIC [1] | MIC [2] | MIC [3] | MIC [4] | MIC [5] | MIC [6] | Activity [7] | MIC [8] | MIC [9] | MIC [10] | MIC [11] | MIC [12] | MIC [13] | MIC [14] | MIC [15] | MIC [16] | MIC [17] | Activity [18]
1 | Cc1cc2c(C(C)C)c(O)c(O)c(C=O)c2c(O)c1-c1c(C)cc2c(C(C)C)c(O)c(O)c(C=O)c2c1O [GOSSYPOL] | 16 µg/mL (≈ 30.9 µM) | 16 µg/mL (≈ 30.9 µM) | 128 µg/mL (≈ 247 µM) | 16 µg/mL (≈ 30.9 µM) | 256 µg/mL (≈ 494 µM) | 32 µg/mL (≈ 61.7 µM) | Tde | 16 µg/mL (≈ 30.9 µM) | 16 µg/mL (≈ 30.9 µM) | 256 µg/mL (≈ 494 µM) | 128 µg/mL (≈ 247 µM) | 16 µg/mL (≈ 30.9 µM) | 16 µg/mL (≈ 30.9 µM) | 32 µg/mL (≈ 61.7 µM) | 128 µg/mL (≈ 247 µM) | 16 µg/mL (≈ 30.9 µM) | 32 µg/mL (≈ 61.7 µM) | –
2 | Cc1cc2c(c(O)c1-c1c(C)cc3c(c1O)/C(=C/NCCCn1cc(COCc4ccccc4)nn1)C(=O)C(O)=C3C(C)C)/C(=C/NCCCn1cc(COCc3ccccc3)nn1)C(=O)C(O)=C2C(C)C | – | – | – | – | – | 16 µg/mL (≈ 16.4 µM) | – | – | – | – | – | – | – | – | – | – | 16 µg/mL (≈ 16.4 µM) | –
3 | CCCCCc1cn(CCCN/C=C2\C(=O)C(O)=C(C(C)C)c3cc(C)c(-c4c(C)cc5c(c4O)/C(=C/NCCCn4cc(CCCCC)nn4)C(=O)C(O)=C5C(C)C)c(O)c32)nn1 | > 256 µg/mL | > 256 µg/mL | 128 µg/mL (≈ 146 µM) | > 256 µg/mL | 256 µg/mL (≈ 293 µM) | 64 µg/mL (≈ 73.1 µM) | – | > 256 µg/mL | > 256 µg/mL | 256 µg/mL (≈ 293 µM) | 256 µg/mL (≈ 293 µM) | > 256 µg/mL | > 256 µg/mL | > 256 µg/mL | 256 µg/mL (≈ 293 µM) | > 256 µg/mL | 64 µg/mL (≈ 73.1 µM) | –
4 | CCCc1cn(CCN/C=C2\C(=O)C(O)=C(C(C)C)c3cc(C)c(-c4c(C)cc5c(c4O)/C(=C/NCCn4cc(CCC)nn4)C(=O)C(O)=C5C(C)C)c(O)c32)nn1 | 256 µg/mL (≈ 324 µM) | > 256 µg/mL | 128 µg/mL (≈ 162 µM) | 256 µg/mL (≈ 324 µM) | 256 µg/mL (≈ 324 µM) | 64 µg/mL (≈ 80.9 µM) | – | 256 µg/mL (≈ 324 µM) | 256 µg/mL (≈ 324 µM) | 256 µg/mL (≈ 324 µM) | 256 µg/mL (≈ 324 µM) | > 256 µg/mL | > 256 µg/mL | > 256 µg/mL | 256 µg/mL (≈ 324 µM) | 256 µg/mL (≈ 324 µM) | 64 µg/mL (≈ 80.9 µM) | –
5 | CCCCc1cn(CCCN/C=C2\C(=O)C(O)=C(C(C)C)c3cc(C)c(-c4c(C)cc5c(c4O)/C(=C/NCCCn4cc(CCCC)nn4)C(=O)C(O)=C5C(C)C)c(O)c32)nn1 | > 256 µg/mL | > 256 µg/mL | 128 µg/mL (≈ 151 µM) | > 256 µg/mL | 256 µg/mL (≈ 302 µM) | 64 µg/mL (≈ 75.6 µM) | – | > 256 µg/mL | > 256 µg/mL | 256 µg/mL (≈ 302 µM) | 256 µg/mL (≈ 302 µM) | > 256 µg/mL | > 256 µg/mL | > 256 µg/mL | 256 µg/mL (≈ 302 µM) | > 256 µg/mL | 64 µg/mL (≈ 75.6 µM) | –
6 | CCCc1cn(CCCN/C=C2\C(=O)C(O)=C(C(C)C)c3cc(C)c(-c4c(C)cc5c(c4O)/C(=C/NCCCn4cc(CCC)nn4)C(=O)C(O)=C5C(C)C)c(O)c32)nn1 | – | – | – | – | – | 64 µg/mL (≈ 78.1 µM) | – | – | – | – | – | – | – | – | – | – | 64 µg/mL (≈ 78.1 µM) | –
7 | CCCCCc1cn(CCN/C=C2\C(=O)C(O)=C(C(C)C)c3cc(C)c(-c4c(C)cc5c(c4O)/C(=C/NCCn4cc(CCCCC)nn4)C(=O)C(O)=C5C(C)C)c(O)c32)nn1 | > 256 µg/mL | > 256 µg/mL | 128 µg/mL (≈ 151 µM) | > 256 µg/mL | 256 µg/mL (≈ 302 µM) | 64 µg/mL (≈ 75.6 µM) | – | > 256 µg/mL | > 256 µg/mL | 256 µg/mL (≈ 302 µM) | 256 µg/mL (≈ 302 µM) | > 256 µg/mL | > 256 µg/mL | > 256 µg/mL | 256 µg/mL (≈ 302 µM) | > 256 µg/mL | 64 µg/mL (≈ 75.6 µM) | –
8 | Clc1ccc(COC(Cn2ccnc2)c2ccc(Cl)cc2Cl)c(Cl)c1 (stereo unspecified) [MICONAZOLE] | – | – | – | – | – | 16 µg/mL (≈ 38.4 µM) | – | – | – | – | – | – | – | – | – | – | 16 µg/mL (≈ 38.4 µM) | –
9 | CCCCc1cn(CCN/C=C2\C(=O)C(O)=C(C(C)C)c3cc(C)c(-c4c(C)cc5c(c4O)/C(=C/NCCn4cc(CCCC)nn4)C(=O)C(O)=C5C(C)C)c(O)c32)nn1 | > 256 µg/mL | > 256 µg/mL | 128 µg/mL (≈ 156 µM) | > 256 µg/mL | 256 µg/mL (≈ 313 µM) | 64 µg/mL (≈ 78.1 µM) | – | > 256 µg/mL | > 256 µg/mL | 256 µg/mL (≈ 313 µM) | 256 µg/mL (≈ 313 µM) | > 256 µg/mL | > 256 µg/mL | > 256 µg/mL | 256 µg/mL (≈ 313 µM) | > 256 µg/mL | 64 µg/mL (≈ 78.1 µM) | –
10 | Cc1cc2c(c(O)c1-c1c(C)cc3c(c1O)/C(=C/NCCn1cc(COCc4ccccc4)nn1)C(=O)C(O)=C3C(C)C)/C(=C/NCCn1cc(COCc3ccccc3)nn1)C(=O)C(O)=C2C(C)C | > 256 µg/mL | > 256 µg/mL | 64 µg/mL (≈ 67.6 µM) | > 256 µg/mL | 256 µg/mL (≈ 270 µM) | 16 µg/mL (≈ 16.9 µM) | Tde | > 256 µg/mL | > 256 µg/mL | 128 µg/mL (≈ 135 µM) | 128 µg/mL (≈ 135 µM) | > 256 µg/mL | > 256 µg/mL | > 256 µg/mL | 256 µg/mL (≈ 270 µM) | > 256 µg/mL | 16 µg/mL (≈ 16.9 µM) | 1 mg
